pIC50, pKi: −log10 of the molar value. Active and inactive are the calls of the source. The calls are words filed in the database; no cut-off is given here.
Legend:
[1] = target: Carbonic anhydrase 1 (Homo sapiens, UniProt P00915); test: Binding affinity to recombinant human carbonic anhydrase 1 after 15 mins by stopped-flow CO2 hydration assay
[2] = target: Carbonic anhydrase 2 (Homo sapiens, UniProt P00918); test: Binding affinity to recombinant human carbonic anhydrase 2 after 15 mins by stopped-flow CO2 hydration assay
[3] = target: Carbonic anhydrase 9 (Homo sapiens, UniProt Q16790); test: Binding affinity to recombinant human carbonic anhydrase 9 after 15 mins by stopped-flow CO2 hydration assay
[4] = target: Carbonic anhydrase 12 (Homo sapiens, UniProt O43570); test: Binding affinity to recombinant human carbonic anhydrase 12 after 15 mins by stopped-flow CO2 hydration assay
Chain of Carbonic anhydrase 12 (O43570 whole entry): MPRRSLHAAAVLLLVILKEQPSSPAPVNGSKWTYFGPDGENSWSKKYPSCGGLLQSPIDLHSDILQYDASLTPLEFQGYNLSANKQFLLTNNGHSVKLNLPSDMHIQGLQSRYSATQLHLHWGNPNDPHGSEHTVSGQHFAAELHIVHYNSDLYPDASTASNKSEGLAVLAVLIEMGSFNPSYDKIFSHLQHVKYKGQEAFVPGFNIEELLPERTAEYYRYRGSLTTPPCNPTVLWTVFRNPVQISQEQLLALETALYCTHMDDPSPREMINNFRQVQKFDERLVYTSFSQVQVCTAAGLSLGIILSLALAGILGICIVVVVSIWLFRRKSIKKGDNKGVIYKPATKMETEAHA

[5] = test system: MDCK; test: Cytotoxicity against carbonic anhydrase 9 knockdown MDCK cells assessed as reduction in cell viability preincubated for 2 hrs followed by 72 hrs incubation under normoxic condition by Alamar blue assay; format: cell-based; conditions: Canis lupus familiaris
[6] = test system: MDCK; test: Cytotoxicity against MDCK cells expressing carbonic anhydrase 9 assessed as reduction in cell viability preincubated for 2 hrs followed by 72 hrs incubation under normoxic condition by Alamar blue assay; format: functional, cell-based; conditions: Canis lupus familiaris
How it was run: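 CAIX-overexpressing or scrambled-vector MDCK cells in DMEM/10% FBS, attached overnight, held 24 h at 21% O2/5% CO2. Drug added (0.5% DMSO vehicle) for 2 h, washed off, then 72 h further normoxic growth. Viability measured by 2 h alamarBlue conversion under normoxia.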

[7] = test system: MDCK; test: Cytotoxicity against carbonic anhydrase 9 knockdown MDCK cells assessed as reduction in cell viability after 2 hrs under hypoxic condition by Alamar blue assay; format: cell-based; conditions: Canis lupus familiaris
How it was run: (§1)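 MDCK cells transfected with human CAIX (CAIX+) or scrambled control vector (CAIX−), in DMEM/10% FBS, seeded and attached overnight. Medium replaced with pre-equilibrated hypoxic DMEM (0.2% O2, 5% CO2) for 24 h. Compounds in DMSO (0.5%) added for 2 h, then washed off. Cells regrown 72 h in normoxia. Viability read by alamarBlue conversion for 2 h under normoxia.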

[8] = test system: MDCK; test: Cytotoxicity against MDCK cells expressing carbonic anhydrase 9 assessed as reduction in cell viability after 2 hrs under hypoxic condition by Alamar blue assay; format: functional, cell-based; conditions: Canis lupus familiaris; how it was run: as §1
[9] = test system: MDCK; test: Cytotoxicity against MDCK cells expressing carbonic anhydrase 9 assessed as reduction in cell viability at 500 nM pretreated for 1 hr followed by 2 Gy irradiation under normoxic condition by Alamar blue assay; format: functional, cell-based; conditions: Canis lupus familiaris
How it was run: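 MDCK CAIX+ cells (human CAIX transfected) under normoxia (21% O2, 5% CO2). ATR inhibitors in 0.5% DMSO added 1 h before X-irradiation with 2 Gy. Exposure 72 h total, medium replaced, then 72 h further growth. Viability by 2 h alamarBlue conversion in normoxia.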

[10] = test system: MDCK; test: Cytotoxicity against carbonic anhydrase 9 knockdown MDCK cells assessed as reduction in cell viability at 500 nM pretreated for 1 hr followed by 4 Gy irradiation under anoxic condition by Alamar blue assay; format: cell-based, Canis lupus familiaris; conditions: dog, 0.5 µM
How it was run: (§2)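 MDCK cells with or without CAIX, pre-exposed 24 h to anoxia (≤0.02% O2, 5% CO2, balance N2) in pre-equilibrated DMEM. ATR inhibitors in 0.5% DMSO added 1 h before 4 Gy X-irradiation. Exposure 72 h total, medium replaced, then 72 h normoxic regrowth. Viability by 2 h alamarBlue in normoxia.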

[11] = test system: MDCK; test: Cytotoxicity against MDCK cells expressing carbonic anhydrase 9 assessed as reduction in cell viability at 500 nM pretreated for 1 hr followed by 4 Gy irradiation under anoxic condition by Alamar blue assay; format: functional, cell-based; conditions: Canis lupus familiaris; how it was run: as §2
[12] = test system: MDCK; test: Cytotoxicity against carbonic anhydrase 9 knockdown MDCK cells assessed as reduction in cell viability at 500 nM pretreated for 72 hrs followed by 72 hrs incubation under normoxic condition by Alamar blue assay; format: cell-based, Canis lupus familiaris; conditions: dog, 0.5 µM
How it was run: (§3)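 MDCK cells transfected with human CAIX or scrambled vector, normoxia (21% O2, 5% CO2). ATR inhibitors in 0.5% DMSO for 72 h, medium replaced, cells grown a further 72 h. Viability from 2 h alamarBlue conversion in normoxia.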

[13] = test system: MDCK; test: Cytotoxicity against MDCK cells expressing carbonic anhydrase 9 assessed as reduction in cell viability at 500 nM pretreated for 72 hrs followed by 72 hrs incubation under normoxic condition by Alamar blue assay; format: functional, cell-based; conditions: Canis lupus familiaris; how it was run: as §3
[14] = test system: MDCK; test: Cytotoxicity against carbonic anhydrase 9 knockdown MDCK cells assessed as reduction in cell viability at 500 nM after 72 hrs under anoxic condition by Alamar blue assay; format: cell-based, Canis lupus familiaris; conditions: dog, 0.5 µM
How it was run: (§4)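 MDCK CAIX+ or CAIX− cells, 24 h anoxic preincubation (≤0.02% O2, 5% CO2) in pre-equilibrated DMEM. ATR inhibitors (0.5% DMSO) applied for 72 h without irradiation, then washed off, and 72 h normoxic regrowth. Readout by 2 h alamarBlue conversion under normoxia.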

[15] = test system: MDCK; test: Cytotoxicity against MDCK cells expressing carbonic anhydrase 9 assessed as reduction in cell viability at 500 nM after 72 hrs under anoxic condition by Alamar blue assay; format: functional, cell-based; conditions: Canis lupus familiaris; how it was run: as §4
[16] = test system: MDCK; test: Cytotoxicity against MDCK cells expressing carbonic anhydrase 9 assessed as reduction in cell viability at 50 nM pretreated for 1 hr followed by 2 Gy irradiation under normoxic condition by Alamar blue assay; format: functional, cell-based; conditions: Canis lupus familiaris
How it was run: (§5)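 ATR inhibitor plus radiation: MDCK CAIX+/CAIX− cells were preconditioned 24 h under normoxia (21% O2) or anoxia (≤0.02% O2). Compound in 0.5% DMSO was added 1 h before X-irradiation, 2 Gy normoxic or 4 Gy anoxic. Total compound exposure was 72 h, then washout and 72 h normoxic regrowth. Readout was 2 h alamarBlue conversion, as relative viability.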

[17] = test system: MDCK; test: Cytotoxicity against carbonic anhydrase 9 knockdown MDCK cells assessed as reduction in cell viability at 50 nM pretreated for 1 hr followed by 4 Gy irradiation under anoxic condition by Alamar blue assay; format: cell-based, Canis lupus familiaris; conditions: dog, 0.05 µM; how it was run: as §5
[18] = test system: MDCK; test: Cytotoxicity against MDCK cells expressing carbonic anhydrase 9 assessed as reduction in cell viability at 50 nM pretreated for 1 hr followed by 4 Gy irradiation under anoxic condition by Alamar blue assay; format: functional, cell-based; conditions: Canis lupus familiaris; how it was run: as §5
[19] = test system: MDCK; test: Cytotoxicity against carbonic anhydrase 9 knockdown MDCK cells assessed as reduction in cell viability at 50 nM pretreated for 72 hrs followed by 72 hrs incubation under normoxic condition by Alamar blue assay; format: cell-based, Canis lupus familiaris; conditions: dog, 0.05 µM
How it was run: (§6)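 ATR inhibitor without irradiation: MDCK CAIX+ or scrambled-control CAIX− cells were preconditioned 24 h at ≤0.02% O2 (anoxia) or 21% O2. Compound was added in 0.5% DMSO for 72 h, then washed off. Cells regrew 72 h under normoxia, followed by 2 h alamarBlue conversion. Viability is relative to control.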

[20] = test system: MDCK; test: Cytotoxicity against MDCK cells expressing carbonic anhydrase 9 assessed as reduction in cell viability at 50 nM pretreated for 72 hrs followed by 72 hrs incubation under normoxic condition by Alamar blue assay; format: functional, cell-based; conditions: Canis lupus familiaris; how it was run: as §6
[21] = test system: MDCK; test: Cytotoxicity against carbonic anhydrase 9 knockdown MDCK cells assessed as reduction in cell viability at 50 nM after 72 hrs under anoxic condition by Alamar blue assay; format: cell-based, Canis lupus familiaris; conditions: dog, 0.05 µM; how it was run: as §6
[22] = test system: MDCK; test: Cytotoxicity against MDCK cells expressing carbonic anhydrase 9 assessed as reduction in cell viability at 50 nM after 72 hrs under anoxic condition by Alamar blue assay; format: functional, cell-based; conditions: Canis lupus familiaris; how it was run: as §6
[23] = test system: MDCK; test: Cytotoxicity against carbonic anhydrase 9 knockdown MDCK cells assessed as reduction in cell viability after 72 hrs under normoxic condition by Alamar blue assay; format: cell-based; conditions: Canis lupus familiaris
[24] = test system: MDCK; test: Cytotoxicity against MDCK cells expressing carbonic anhydrase 9 assessed as reduction in cell viability after 72 hrs under normoxic condition by Alamar blue assay; format: functional, cell-based; conditions: Canis lupus familiaris
[25] = test system: MDCK; test: Cytotoxicity against carbonic anhydrase 9 knockdown MDCK cells assessed as reduction in cell viability after 72 hrs under hypoxic condition by Alamar blue assay; format: cell-based; conditions: Canis lupus familiaris
[26] = test system: MDCK; test: Cytotoxicity against MDCK cells expressing carbonic anhydrase 9 assessed as reduction in cell viability after 72 hrs under hypoxic condition by Alamar blue assay; format: functional, cell-based; conditions: Canis lupus familiaris

Chain of Carbonic anhydrase 1 (P00915 whole entry): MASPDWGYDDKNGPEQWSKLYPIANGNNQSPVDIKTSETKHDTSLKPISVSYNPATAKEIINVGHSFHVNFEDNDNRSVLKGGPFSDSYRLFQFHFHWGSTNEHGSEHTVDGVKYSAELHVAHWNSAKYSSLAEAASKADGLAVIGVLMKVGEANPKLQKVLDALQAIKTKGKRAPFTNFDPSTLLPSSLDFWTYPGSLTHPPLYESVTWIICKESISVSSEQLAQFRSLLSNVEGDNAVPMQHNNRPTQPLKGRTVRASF

Structure (SMILES) | pKi [1] | pKi [2] | pKi [3] | pKi [4] | pIC50 [5] | pIC50 [6] | pIC50 [7] | pIC50 [8] | further results
NS(=O)(=O)c1ccc(CCNC(=O)OCCCCc2ccc(N(CCCl)CCCl)cc2)cc1 | 5.25 | 6.30 | 5.41 | 4.87 | 4.05 | 4.00 | 4.09 | 4.00 | 
Nc1n[n+]([O-])c2ccccc2[n+]1[O-] [TIRAPAZAMINE] | < 4.30 | < 4.30 | < 4.30 | < 4.30 | < 3.52 | < 3.52 | > 4.30 | 4.02 | 
NS(=O)(=O)c1ccc(CCNc2n[n+]([O-])c3ccccc3[n+]2[O-])cc1 |  |  | 6.42 |  | < 3.52 | < 3.52 | 3.52 | < 3.52 | 
CS(=O)(=O)c1ccc(-c2cnc(N)c(C(=O)Nc3ccccc3)n2)cc1 | < 4.30 | < 4.30 | < 4.30 | < 4.30 |  |  |  |  | Activity [9]: Active; Activity [10]: Non-Toxic; Activity [11]: Active; Activity [12]: Toxic; Activity [13]: Active; Activity [14]: Toxic; Activity [15]: Active
NS(=O)(=O)c1ccc(CNC(=O)CCCc2ccc(N(CCCl)CCCl)cc2)cc1 | 5.23 | 6.13 | 5.05 | 5.13 | 4.74 | 4.01 | 4.85 | 4.04 | 
CNCc1ccc(-c2cc(-c3nc(-c4ccc(S(=O)(=O)C(C)C)cc4)cnc3NS(N)(=O)=O)on2)cc1 | < 4.30 | < 4.30 | < 4.30 | < 4.30 |  |  |  |  | Activity [16]: inactive; Activity [17]: Non-Toxic; Activity [18]: inactive; Activity [19]: Toxic; Activity [20]: Active; Activity [21]: Toxic; Activity [22]: Active
Cn1nnc2c(C(=O)Nc3nnc(S(N)(=O)=O)s3)ncn2c1=O |  |  | 6.75 |  |  |  |  |  | pIC50 [23]: < 3.00; pIC50 [24]: < 3.00; pIC50 [25]: < 3.00; pIC50 [26]: < 3.00
NS(=O)(=O)c1ccc(NC(=O)CCCc2ccc(N(CCCl)CCCl)cc2)cc1 | 7.14 | 8.05 | 6.76 | 6.16 | 4.00 | 4.06 | 4.00 | 4.02 | 

From ChEMBL document CHEMBL3992493, “New approach of delivering cytotoxic drugs towards CAIX expressing cells: A concept of dual-target drugs” (Eur J Med Chem, 2017)
